Legend:
[1] = tested on: HT-29; test: Cytotoxicity against human HT-29 cells after 48 hrs by sulforhodamine B assay; type: functional, cell-based; conditions: HT-29, 48 h
Summary of the method: (§1)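 Human 786 (kidney), HT-29 (colon) and PC-3 (prostate) cancer cells exposed to compounds for 48 h at 37 °C.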

[2] = Cytotoxicity against human 786 cells after 48 hrs by sulforhodamine B assay; type: functional, cell-based; summary of the method: as §1
[3] = tested on: PC-3; test: Cytotoxicity against human PC3 cells after 48 hrs by sulforhodamine B assay; type: functional, cell-based; conditions: PC-3, 48 h
[4] = Inhibition of bovine brain tubulin polymerization incubated for 15 mins prior to GTP addition measured after 20 mins by spectrophotometry; design: species or system Bos taurus
[5] = species on record: Bos taurus; test: Displacement of [3H]colchicine from bovine brain tubulin at 5 uM after 10 mins by scintillation counting analysis relative to control
[6] = tested on: MCF7; test: Cytotoxicity against human MCF7 cells after 96 hrs by sulforhodamine B assay; type: functional, cell-based; conditions: MCF7, 96 h
Summary of the method: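 Human MCF-7 breast cancer cells incubated with compounds for 96 h at 37 °C.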

[7] = species on record: Bos taurus; test: Displacement of [3H]colchicine from bovine brain tubulin at 1 uM after 10 mins by scintillation counting analysis relative to control
[8] = biological target: Tubulin; test: Inhibition of tubulin (unknown origin) polymerization after 20 mins; type: protein-complex assay, Homo sapiens

Row | inhibition [5] [%] | SMILES | IC50 [1] [nM] | IC50 [2] [nM] | IC50 [3] [nM] | IC50 [4] [nM] | IC50 [6] [nM] | inhibition [7] [%] | IC50 [8] [nM]
1 |  | COc1cccc2c1C(=O)c1c(O)c3c(c(O)c1C2=O)C[C@@](O)(C(=O)CO)C[C@@H]3O[C@H]1C[C@H](N)[C@H](O)[C@H](C)O1 [DOXORUBICIN] | 440 | 330 |  |  |  |  | 
2 |  | COc1ccc([Se]c2ccc(OC)cc2)cc1 | 210000 |  | 8800 | > 20000 | > 10000 |  | 
3 | 9 | COc1cc(SSc2cc(OC)c(OC)c(OC)c2)cc(OC)c1OC | 76500 | 112000 | 6750 | 5400 | > 10000 |  | 
4 |  | COc1ccc(/C=C\c2cc(OC)c(OC)c(OC)c2)cc1[N+](=O)[O-] |  |  |  |  |  |  | 1800
5 |  | COc1ccc(/C=C\c2cc(OC)c(OC)c(OC)c2)cc1O [COMBRETASTATIN A4] |  | 5000 | 1000 |  | 6 |  | 
6 | 58 | COc1ccc(Sc2cc(OC)c(OC)c(OC)c2)cc1[N+](=O)[O-] | 630 | 1710 | 200 | 2800 | 1000 |  | 
7 | 95 | COc1ccc(Sc2cc(OC)c(OC)c(OC)c2)cc1N | 1310 | 1240 | 530 | 740 | 8 | 74 | 

Row | SMILES | inhibition [5] [%] | IC50 [1] [nM] | IC50 [2] [nM] | IC50 [3] [nM] | IC50 [4] [nM] | IC50 [6] [nM] | inhibition [7] [%] | IC50 [8] [nM]
8 | COc1ccc([Se][Se]c2ccc(OC)cc2)cc1 | 34 | 59500 | 20700 | 1990 | 1700 | > 10000 |  | 
9 | COc1ccc([Se]c2cc(OC)c(OC)c(OC)c2)cc1 | 94 | 280 | 680 | 80 | 620 | 10 | 74 | 

From ChEMBL document CHEMBL2406959, “Synthesis and evaluation of diaryl sulfides and diaryl selenide compounds for antitubulin and cytotoxic activity” (Bioorg Med Chem Lett, 2013)
